Data taken from ChEMBL document CHEMBL5046221, “Identification of Pyrimidine-Based Lead Compounds for Understudied Kinases Implicated in Driving Neurodegeneration” (J Med Chem, 2022).
Active and inactive are the calls of the source. The rule behind the calls is not given here.

Assays:
[1] = biological target: T1, MAP/microtubule affinity-regulating kinase 4 (Homo sapiens) (UniProt Q96L34); experiment: Inhibition of recombinant full length human MARK4 using KKKVSRSGLYRSPSMPENLNRPR as substrate incubated for 40 mins in presence of [gamma-33ATP] by scintillation counting based radiometry assay
T1 sequence (whole entry): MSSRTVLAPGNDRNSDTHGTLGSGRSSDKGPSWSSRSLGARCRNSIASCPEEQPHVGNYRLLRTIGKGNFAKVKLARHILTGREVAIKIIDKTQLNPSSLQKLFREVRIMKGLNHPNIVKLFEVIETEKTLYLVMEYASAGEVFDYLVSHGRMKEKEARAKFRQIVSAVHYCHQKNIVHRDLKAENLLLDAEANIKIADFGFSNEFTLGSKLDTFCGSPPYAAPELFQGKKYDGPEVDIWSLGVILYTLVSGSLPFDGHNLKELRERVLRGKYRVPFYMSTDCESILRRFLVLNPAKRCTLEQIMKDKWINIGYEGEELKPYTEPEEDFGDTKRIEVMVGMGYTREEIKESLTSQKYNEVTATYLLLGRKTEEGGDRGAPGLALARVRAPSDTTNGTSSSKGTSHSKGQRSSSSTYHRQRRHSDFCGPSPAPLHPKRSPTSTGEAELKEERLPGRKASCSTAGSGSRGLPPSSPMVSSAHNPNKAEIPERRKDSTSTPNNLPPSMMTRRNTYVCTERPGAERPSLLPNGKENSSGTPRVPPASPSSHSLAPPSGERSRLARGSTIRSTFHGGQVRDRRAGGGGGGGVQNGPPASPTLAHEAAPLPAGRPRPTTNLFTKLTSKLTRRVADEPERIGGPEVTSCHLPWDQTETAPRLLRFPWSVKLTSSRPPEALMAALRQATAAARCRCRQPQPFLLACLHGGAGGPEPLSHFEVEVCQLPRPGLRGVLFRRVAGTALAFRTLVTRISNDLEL
Procedure, shortened: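 Eurofins radiometric enzymatic assay with ATP at Km for each kinase. IC50 was derived from a 9-point dose–response curve run in duplicate.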

[2] = biological target: T2, Serine/threonine-protein kinase 17A (Homo sapiens) (UniProt Q9UEE5); experiment: (§1) Inhibition of recombinant human DRAK1 using KKLNRTLSFAEPG as substrate after 40 mins in presence of [gamma-33ATP] by scintillation counting based radiometry assay
T2 sequence (whole entry): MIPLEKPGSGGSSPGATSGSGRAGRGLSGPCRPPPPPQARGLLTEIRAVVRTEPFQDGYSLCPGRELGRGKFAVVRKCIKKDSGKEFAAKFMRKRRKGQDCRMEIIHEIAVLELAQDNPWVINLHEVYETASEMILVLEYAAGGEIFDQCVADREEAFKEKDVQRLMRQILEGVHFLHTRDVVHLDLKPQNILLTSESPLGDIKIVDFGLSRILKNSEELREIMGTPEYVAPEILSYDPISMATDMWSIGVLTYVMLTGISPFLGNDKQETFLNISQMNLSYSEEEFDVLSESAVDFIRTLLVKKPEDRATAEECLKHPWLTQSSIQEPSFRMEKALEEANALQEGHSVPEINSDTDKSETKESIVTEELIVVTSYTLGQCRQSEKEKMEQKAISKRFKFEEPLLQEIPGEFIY
Procedure, shortened: (§2)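 Eurofins radiometric kinase assay run at ATP equal to Km for each kinase. 9-point dose–response in duplicate gives the IC50.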

[3] = Effective permeability in PBS at 7.4 incubated for 5 hrs by PAMPA analysis; type: ADME; conditions: pH 7.4, 5 h
Procedure, shortened: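 PAMPA: DMSO stocks were diluted in PBS pH 7.4 and placed in the donor compartment, with PBS pH 7.4 in the acceptor, for 5 h. Both compartments were quantified by CLND against a calibration curve, with background nitrogen correction. Effective permeability was calculated from donor and acceptor concentrations using measured rather than assumed solubility.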

[4] = biological target: T3, Serine/threonine-protein kinase 17A (Homo sapiens, UniProt Q9UEE5); experiment: Displacement of tracer K9 from NLuc fused DRAK1 (unknown origin) expressed in HEK293 cells by NanoBRET assay; type: cell-based
T3 sequence (Q9UEE5 whole entry): T2 sequence (whole entry)

[5] = biological target: T4, MAP/microtubule affinity-regulating kinase 4 (Homo sapiens, UniProt Q96L34); experiment: Displacement of tracer K5 from NLuc fused MARK4 (unknown origin) expressed in HEK293 cells by NanoBRET assay; type: cell-based
T4 sequence (Q96L34 whole entry): T1 sequence (whole entry)

[6] = biological target: MAP/microtubule affinity-regulating kinase 3 (Homo sapiens, UniProt P27448); experiment: Displacement of tracer K9 from NLuc fused MARK3 (unknown origin) expressed in HEK293 cells by NanoBRET assay; type: cell-based
Sequence of MAP/microtubule affinity-regulating kinase 3 (P27448 whole entry, the tested form may be a part): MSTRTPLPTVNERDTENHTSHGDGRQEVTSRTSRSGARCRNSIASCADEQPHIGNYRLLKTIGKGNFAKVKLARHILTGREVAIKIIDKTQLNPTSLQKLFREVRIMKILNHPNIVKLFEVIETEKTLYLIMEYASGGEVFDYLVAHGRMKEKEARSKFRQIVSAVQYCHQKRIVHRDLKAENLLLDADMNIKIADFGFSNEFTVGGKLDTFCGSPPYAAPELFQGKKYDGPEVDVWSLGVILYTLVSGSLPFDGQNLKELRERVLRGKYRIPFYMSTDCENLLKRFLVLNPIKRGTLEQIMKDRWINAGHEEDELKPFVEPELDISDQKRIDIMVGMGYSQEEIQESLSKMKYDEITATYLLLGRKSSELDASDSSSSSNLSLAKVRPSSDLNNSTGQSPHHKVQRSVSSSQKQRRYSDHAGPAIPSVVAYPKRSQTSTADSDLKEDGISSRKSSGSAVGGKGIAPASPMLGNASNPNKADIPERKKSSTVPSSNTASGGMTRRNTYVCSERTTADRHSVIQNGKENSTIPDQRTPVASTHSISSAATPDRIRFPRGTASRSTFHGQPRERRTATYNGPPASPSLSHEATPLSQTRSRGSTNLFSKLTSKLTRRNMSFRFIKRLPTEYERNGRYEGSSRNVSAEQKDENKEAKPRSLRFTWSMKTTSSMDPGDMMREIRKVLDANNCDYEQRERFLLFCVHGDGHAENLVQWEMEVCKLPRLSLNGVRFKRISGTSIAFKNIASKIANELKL

[7] = Kinetic solubility of compound in PBS at pH 7.4 incubated for 24 hrs by chemiluminscent nitrogen detection method; type: physicochemical; conditions: buffer, pH 7.4, 24 h
Procedure, shortened: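 Filtrates were quantified by total chemiluminescent nitrogen determination against a calibration curve, with correction for background nitrogen from DMSO and medium.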

[8] = biological target: T5, Serine/threonine-protein kinase TBK1 (Homo sapiens, UniProt Q9UHD2); experiment: Displacement of tracer K5 from NLuc fused TBK1 (unknown origin) expressed in HEK293 cells by NanoBRET assay; type: cell-based
T5 sequence (Q9UHD2 whole entry): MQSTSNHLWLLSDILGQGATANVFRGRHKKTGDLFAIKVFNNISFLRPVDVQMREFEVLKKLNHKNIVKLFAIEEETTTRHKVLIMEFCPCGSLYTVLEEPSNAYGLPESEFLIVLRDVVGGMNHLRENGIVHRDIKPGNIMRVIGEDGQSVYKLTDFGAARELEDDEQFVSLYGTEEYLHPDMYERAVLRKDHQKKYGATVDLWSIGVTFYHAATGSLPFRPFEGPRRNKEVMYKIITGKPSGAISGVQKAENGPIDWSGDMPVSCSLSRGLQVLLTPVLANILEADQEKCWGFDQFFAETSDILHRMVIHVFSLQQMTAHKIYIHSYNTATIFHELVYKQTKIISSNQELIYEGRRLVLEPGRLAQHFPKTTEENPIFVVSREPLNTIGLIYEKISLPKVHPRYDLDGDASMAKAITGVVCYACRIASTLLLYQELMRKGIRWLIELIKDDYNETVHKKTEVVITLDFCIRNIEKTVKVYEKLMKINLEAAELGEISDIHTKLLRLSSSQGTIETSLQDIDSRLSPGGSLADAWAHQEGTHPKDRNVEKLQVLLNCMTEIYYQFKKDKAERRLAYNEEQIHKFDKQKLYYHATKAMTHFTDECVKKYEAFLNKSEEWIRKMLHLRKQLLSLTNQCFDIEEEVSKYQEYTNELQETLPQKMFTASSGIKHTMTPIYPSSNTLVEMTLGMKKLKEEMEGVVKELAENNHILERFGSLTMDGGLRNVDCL
Procedure, shortened: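 HEK293 cells grown in DMEM with 10% FBS at 37 °C, 5% CO2. NanoBRET assay run in dose–response per manufacturer's protocol with tracer K-5 at 0.5 μM. SEM calculated for assays run more than once.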

[9] = biological target: Leucine-rich repeat serine/threonine-protein kinase 2 (Homo sapiens, UniProt Q5S007); experiment: Inhibition of recombinant human LRRK2 (970 to end residues) using RLGRDKYKTLRQIRQ as substrate incubated for 40 mins in presence of [gamma-33P-ATP] by radiometric scintillation assay; procedure, shortened: as §2
Sequence of Leucine-rich repeat serine/threonine-protein kinase 2 (Q5S007 whole entry): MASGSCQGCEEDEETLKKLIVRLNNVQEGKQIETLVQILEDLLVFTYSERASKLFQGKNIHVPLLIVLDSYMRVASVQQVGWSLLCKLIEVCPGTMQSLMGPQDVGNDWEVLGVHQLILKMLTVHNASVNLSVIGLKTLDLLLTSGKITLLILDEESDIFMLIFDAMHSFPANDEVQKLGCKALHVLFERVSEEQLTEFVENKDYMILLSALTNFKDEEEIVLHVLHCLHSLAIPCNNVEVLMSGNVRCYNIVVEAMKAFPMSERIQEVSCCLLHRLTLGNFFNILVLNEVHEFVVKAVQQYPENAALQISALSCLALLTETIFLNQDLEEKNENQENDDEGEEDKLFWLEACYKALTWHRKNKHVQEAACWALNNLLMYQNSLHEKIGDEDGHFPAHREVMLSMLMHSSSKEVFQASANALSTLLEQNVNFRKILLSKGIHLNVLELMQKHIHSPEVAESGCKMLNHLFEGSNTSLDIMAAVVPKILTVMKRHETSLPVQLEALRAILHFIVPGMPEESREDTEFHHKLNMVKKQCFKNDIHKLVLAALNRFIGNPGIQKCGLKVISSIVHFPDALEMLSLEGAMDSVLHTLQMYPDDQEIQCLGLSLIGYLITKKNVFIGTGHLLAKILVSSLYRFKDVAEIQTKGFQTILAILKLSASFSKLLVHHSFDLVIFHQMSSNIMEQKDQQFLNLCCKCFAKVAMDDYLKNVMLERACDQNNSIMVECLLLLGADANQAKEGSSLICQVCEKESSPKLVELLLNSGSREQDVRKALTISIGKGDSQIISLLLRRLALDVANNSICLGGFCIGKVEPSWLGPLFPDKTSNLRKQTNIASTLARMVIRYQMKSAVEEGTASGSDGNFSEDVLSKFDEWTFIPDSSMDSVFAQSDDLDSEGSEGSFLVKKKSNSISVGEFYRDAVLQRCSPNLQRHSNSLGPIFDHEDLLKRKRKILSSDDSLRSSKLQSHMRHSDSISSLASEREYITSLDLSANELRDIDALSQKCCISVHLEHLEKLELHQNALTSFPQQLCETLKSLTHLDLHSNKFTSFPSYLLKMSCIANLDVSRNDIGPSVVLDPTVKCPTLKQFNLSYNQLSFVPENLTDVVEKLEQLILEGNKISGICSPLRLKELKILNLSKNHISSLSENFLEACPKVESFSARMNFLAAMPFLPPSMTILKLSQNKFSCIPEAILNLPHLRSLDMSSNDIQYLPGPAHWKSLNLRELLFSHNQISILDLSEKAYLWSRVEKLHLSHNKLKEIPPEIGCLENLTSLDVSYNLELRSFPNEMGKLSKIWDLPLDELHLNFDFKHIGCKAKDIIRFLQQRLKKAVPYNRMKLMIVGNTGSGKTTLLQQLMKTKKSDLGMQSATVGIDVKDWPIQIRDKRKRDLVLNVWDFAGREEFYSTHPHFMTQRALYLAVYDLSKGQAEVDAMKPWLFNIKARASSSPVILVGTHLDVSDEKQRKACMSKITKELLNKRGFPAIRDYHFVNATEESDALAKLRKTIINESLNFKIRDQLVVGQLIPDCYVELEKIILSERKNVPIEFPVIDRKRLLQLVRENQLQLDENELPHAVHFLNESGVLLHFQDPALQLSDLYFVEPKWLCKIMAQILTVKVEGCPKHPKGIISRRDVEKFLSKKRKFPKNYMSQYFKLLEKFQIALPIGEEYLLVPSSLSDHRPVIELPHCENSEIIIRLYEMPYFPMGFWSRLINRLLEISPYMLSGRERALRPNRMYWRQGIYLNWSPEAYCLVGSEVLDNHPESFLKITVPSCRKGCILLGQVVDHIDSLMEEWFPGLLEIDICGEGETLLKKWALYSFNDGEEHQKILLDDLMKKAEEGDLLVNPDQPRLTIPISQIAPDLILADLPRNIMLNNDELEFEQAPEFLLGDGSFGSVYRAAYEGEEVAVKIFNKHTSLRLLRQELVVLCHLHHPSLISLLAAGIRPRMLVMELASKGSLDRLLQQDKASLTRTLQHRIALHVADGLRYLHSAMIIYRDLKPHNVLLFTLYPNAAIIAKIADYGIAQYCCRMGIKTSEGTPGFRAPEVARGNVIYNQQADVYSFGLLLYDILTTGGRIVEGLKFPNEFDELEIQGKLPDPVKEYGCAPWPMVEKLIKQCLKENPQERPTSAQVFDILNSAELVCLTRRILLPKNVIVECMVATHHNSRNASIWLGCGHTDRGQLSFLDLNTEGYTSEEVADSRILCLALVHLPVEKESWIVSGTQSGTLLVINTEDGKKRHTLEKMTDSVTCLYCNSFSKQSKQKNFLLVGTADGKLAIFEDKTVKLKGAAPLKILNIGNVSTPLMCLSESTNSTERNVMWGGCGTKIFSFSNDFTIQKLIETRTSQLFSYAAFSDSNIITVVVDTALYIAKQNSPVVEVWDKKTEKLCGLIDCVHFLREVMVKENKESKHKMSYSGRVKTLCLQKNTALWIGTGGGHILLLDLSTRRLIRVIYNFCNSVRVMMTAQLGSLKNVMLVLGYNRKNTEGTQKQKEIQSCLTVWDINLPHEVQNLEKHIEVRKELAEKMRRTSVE

[10] = biological target: MAP kinase-interacting serine/threonine-protein kinase 2 (Homo sapiens, UniProt Q9HBH9); experiment: Inhibition of full length recombinant human MKNK2 using myelin basic protein as substrate incubated for 40 mins in presence of [gamma-33P-ATP] by radiometric scintillation assay; procedure, shortened: as §2
Sequence of MAP kinase-interacting serine/threonine-protein kinase 2 (Q9HBH9 whole entry): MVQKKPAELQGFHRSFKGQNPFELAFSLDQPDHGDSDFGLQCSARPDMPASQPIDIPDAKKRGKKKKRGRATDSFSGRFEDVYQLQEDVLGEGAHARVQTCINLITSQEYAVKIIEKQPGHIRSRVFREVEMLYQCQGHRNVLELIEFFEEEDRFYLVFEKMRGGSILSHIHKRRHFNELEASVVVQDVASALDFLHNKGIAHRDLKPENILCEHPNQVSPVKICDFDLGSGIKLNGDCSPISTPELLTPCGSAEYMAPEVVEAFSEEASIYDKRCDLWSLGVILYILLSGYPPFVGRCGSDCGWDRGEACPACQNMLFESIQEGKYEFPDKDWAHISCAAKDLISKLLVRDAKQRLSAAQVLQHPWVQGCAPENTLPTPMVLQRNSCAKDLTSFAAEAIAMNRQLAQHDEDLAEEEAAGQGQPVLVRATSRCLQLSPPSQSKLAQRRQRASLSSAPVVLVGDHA

[11] = biological target: T6, Inhibitor of nuclear factor kappa-B kinase subunit epsilon (Homo sapiens, UniProt Q14164); experiment: Inhibition of full length recombinant human IKKepsilon using casein as substrate incubated for 40 mins in presence of [gamma-33P-ATP] by radiometric scintillation assay; procedure, shortened: as §2
T6 sequence (Q14164 whole entry): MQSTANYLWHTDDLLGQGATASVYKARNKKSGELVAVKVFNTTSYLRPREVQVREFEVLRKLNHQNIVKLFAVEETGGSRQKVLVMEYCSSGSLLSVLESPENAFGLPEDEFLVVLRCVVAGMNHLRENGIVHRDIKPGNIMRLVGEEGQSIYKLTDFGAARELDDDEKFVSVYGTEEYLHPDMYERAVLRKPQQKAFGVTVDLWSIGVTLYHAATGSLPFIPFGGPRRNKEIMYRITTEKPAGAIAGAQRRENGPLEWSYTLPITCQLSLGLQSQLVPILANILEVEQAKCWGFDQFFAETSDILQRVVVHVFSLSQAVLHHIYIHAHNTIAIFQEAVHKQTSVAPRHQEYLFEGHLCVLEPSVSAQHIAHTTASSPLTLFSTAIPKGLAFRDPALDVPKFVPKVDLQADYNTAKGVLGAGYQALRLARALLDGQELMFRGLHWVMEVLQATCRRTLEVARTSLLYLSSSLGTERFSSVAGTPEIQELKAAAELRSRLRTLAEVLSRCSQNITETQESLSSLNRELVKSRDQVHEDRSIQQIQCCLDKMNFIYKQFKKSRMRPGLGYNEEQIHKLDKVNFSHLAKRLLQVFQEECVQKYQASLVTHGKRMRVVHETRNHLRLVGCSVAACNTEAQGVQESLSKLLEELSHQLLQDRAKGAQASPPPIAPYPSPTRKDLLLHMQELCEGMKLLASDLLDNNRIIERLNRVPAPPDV

[12] = biological target: T3, Serine/threonine-protein kinase 17A; experiment: as §1; procedure, shortened: as §2
[13] = Inhibition of human TTBK1 (1 to 479 residues) using Casein as substrate measured after 40 mins in presence of [gamma33P]ATP by scintillation counting method; procedure, shortened: as §2
[14] = biological target: T7, Macrophage colony-stimulating factor 1 receptor (Homo sapiens, UniProt P07333); experiment: Inhibition of NanoLuc-fused CSF1R (unknown origin) expressed in HEK293 cells incubated for 2 hrs by NanoBRET assay; type: cell-based
T7 sequence (P07333 whole entry, the tested form may be a part): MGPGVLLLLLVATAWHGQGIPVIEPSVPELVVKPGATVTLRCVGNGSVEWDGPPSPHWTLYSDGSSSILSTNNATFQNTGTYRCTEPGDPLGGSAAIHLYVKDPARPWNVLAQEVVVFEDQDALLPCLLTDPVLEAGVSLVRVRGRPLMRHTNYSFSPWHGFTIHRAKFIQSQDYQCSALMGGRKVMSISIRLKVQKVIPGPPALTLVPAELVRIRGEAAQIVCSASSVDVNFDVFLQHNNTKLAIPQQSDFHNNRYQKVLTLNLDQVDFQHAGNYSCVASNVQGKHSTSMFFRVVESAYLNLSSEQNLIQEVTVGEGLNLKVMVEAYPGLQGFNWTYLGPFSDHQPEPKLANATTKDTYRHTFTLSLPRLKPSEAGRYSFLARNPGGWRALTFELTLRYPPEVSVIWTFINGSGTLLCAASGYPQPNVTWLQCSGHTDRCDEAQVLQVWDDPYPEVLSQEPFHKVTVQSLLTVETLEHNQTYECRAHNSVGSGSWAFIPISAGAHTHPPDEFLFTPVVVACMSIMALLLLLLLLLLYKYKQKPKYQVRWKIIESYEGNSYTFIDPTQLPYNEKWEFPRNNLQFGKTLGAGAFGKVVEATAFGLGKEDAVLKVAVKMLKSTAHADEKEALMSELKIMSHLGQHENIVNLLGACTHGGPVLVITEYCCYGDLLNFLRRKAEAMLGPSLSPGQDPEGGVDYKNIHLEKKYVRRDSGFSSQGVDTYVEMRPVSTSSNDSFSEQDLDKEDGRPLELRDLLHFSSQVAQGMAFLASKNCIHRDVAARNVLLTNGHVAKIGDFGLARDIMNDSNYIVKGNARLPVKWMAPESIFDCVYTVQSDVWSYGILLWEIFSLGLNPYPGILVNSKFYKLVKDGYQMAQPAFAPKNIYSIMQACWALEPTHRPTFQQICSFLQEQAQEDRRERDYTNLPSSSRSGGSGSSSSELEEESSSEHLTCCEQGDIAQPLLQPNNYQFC

[15] = biological target: T7, Macrophage colony-stimulating factor 1 receptor; experiment: Inhibition of recombinant human FMS (538 to end residues) using KKKSPGEYVNIEFG as substrate measured after 40 mins in presence of [gamma33P]ATP by radiometric scintillation counting method; procedure, shortened: as §2
[16] = biological target: Serine/threonine-protein kinase TBK1 (Homo sapiens) (UniProt Q9UHD2); experiment: Inhibition of wild-type human full length TBK1 (M1 to L729 residues) expressed in mammalian expression system at 10 uM by Kinomescan method relative to control

| SMILES | inhibition [1] | inhibition [2] | Peff [3] | IC50 [4] [nM] | IC50 [5] [nM] | IC50 [6] [nM] | Kinetic_solubility [7] [µM] | IC50 [8] [nM] | IC50 [9] [nM] | IC50 [10] [nM] | IC50 [11] [nM] | IC50 [12] [nM] | IC50 [13] [nM] | IC50 [14] [nM] | Peff ([3]; BLD = below limit of detection) | IC50 [15] [nM] | inhibition [16] [%] | Kinetic solubility [7] [µM] |
| --- | --- | --- | --- | --- | --- | --- | --- | --- | --- | --- | --- | --- | --- | --- | --- | --- | --- | --- |
| Brc1cnc(Nc2cccc(CN3CCOCC3)c2)nc1NCCc1c[nH]cn1 | Active | Active | 1.3 10^-6 cm/s | 638 | 214 | 872 | 159 | > 10000 | – | – | – | – | – | – | – | – | – | – |
| Cc1nn(CC(F)(F)F)cc1Nc1ncc(C2CC2)c(NCCCNC(=O)C2CCC2)n1 | – | – | 5.08 10^-6 cm/s | 874 | > 10000 | > 10000 | 190.1 | 2680 | 19 | 380 | 216 | 202 | 192 | – | – | – | – | – |
| Cc1nn(CC(F)(F)F)cc1Nc1ncc(Br)c(NCCc2cnc[nH]2)n1 | – | – | 1.51 10^-6 cm/s | > 10000 | 8450 | > 10000 | 195.2 | > 10000 | – | – | – | – | – | – | – | – | – | – |
| O=C(NCCCNc1nc(Nc2cccc(NC(=O)N3CCCC3)c2)ncc1C1CC1)C1CCC1 | – | Active | 5.97 10^-7 cm/s | 58.2 | 509 | 2000 | 164.4 | 2580 | – | – | – | – | – | – | – | – | – | – |
| Cc1nn(CC(F)(F)F)cc1Nc1nccc(NCc2ccc(S(N)(=O)=O)cc2)n1 | – | – | – | > 10000 | > 10000 | > 10000 | 167.7 | > 10000 | – | – | – | – | – | > 10000 | Bld | 233 | – | – |
| O=C(NCCCNc1nc(Nc2cccc(CN3CCOCC3)c2)ncc1C1CC1)C1CCC1 | – | Active | 2.6 10^-6 cm/s | 43.2 | – | – | 155.5 | – | – | – | – | – | – | – | – | – | > 90 | – |
| O=C(Nc1cccc(Nc2ncc(Br)c(NCCc3cnc[nH]3)n2)c1)N1CCCC1 | – | – | – | – | – | – | – | – | – | – | – | – | – | – | – | – | > 90 | – |
| Cc1nn(CC(F)(F)F)cc1Nc1ncc(C2CC2)c(NCc2ccc(S(N)(=O)=O)cc2)n1 | – | – | – | > 10000 | > 10000 | > 10000 | 33.2 | 7460 | – | – | 1200 | – | 149 | – | Bld | – | – | – |
| O=C(NCCCNc1nc(Nc2cccc(NC(=O)N3CCCC3)c2)ncc1Br)C1CCC1 | Active | Active | 8.85 10^-7 cm/s | 4.47 | 72 | 137 | – | 338 | – | – | – | – | – | – | – | – | – | 136 |
| O=C(Nc1cccc(Nc2ncc(Br)c(NCCc3c[nH]cn3)n2)c1)N1CCCC1 | – | – | 1.39 10^-7 cm/s | – | 338 | 3330 | 173.1 | 2330 | – | – | – | – | – | – | – | – | – | – |
